For seven compounds, IC50 and ED50 results are on record in ChEMBL document CHEMBL1124624, “Synthesis and biological evaluation of 4,6-diethyl-1,3,4,5-tetrahydropyrano[4,3-b]indole-4-acetic acid, an isomer of etodolac” (J Med Chem, 1989).

Experiment [1] is described as follows: In vitro inhibition of prostaglandin E2 production in cultured chondrocytes. The class given is functional, cell-based. The procedure, abridged:
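Cultured chondrocytes were exposed to compound at neutral pH over a short incubation period. Prostaglandin E2 production was measured, and inhibitory potency is given as an IC50.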

Experiment [2] deals with Rattus norvegicus. As to the kind of experiment: Antiinflammatory activity of the perorally administered compound assessed in adjuvant arthritis assay in rat. As to conditions: po. The class given is functional. The essentials: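 Rats given test compound by mouth in the curative (established-disease) adjuvant arthritis/edema model. Inhibition of paw edema was scored, and potency is given as an ED50 in mg/kg.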

Usually IC50 stands for the midpoint of a concentration-inhibition curve. The term ED50 denotes the dose at which the effect has come halfway, by size or by number of responders. The compound `CCC1(CC(=O)O)SCCc2c1[nH]c1ccccc21` (configuration not stated) had an IC50 in experiment [1] of 300 nM. Besides, the ED50 in experiment [2] was greater than 25 mg/kg.

With `CCc1cccc2c3c([nH]c12)C(CC)(CC(=O)O)CCCC3` (configuration not stated), the ED50 in experiment [2] is greater than 50 mg/kg.

The compound `CCC1(CC(=O)O)OCCc2c1[nH]c1ccccc21` (configuration not stated) displayed an IC50 in experiment [1] of 100 nM. Further, the ED50 in experiment [2] came to 6.8 mg/kg.

Regarding `CCc1cccc2c3c([nH]c12)C(CC)(CC(=O)O)CCC3` (configuration not stated), it took 20 nM to reach half-maximal inhibition in experiment [1] (IC50). The ED50 in experiment [2] was 1.9 mg/kg.

The compound `CCc1cccc2c3c([nH]c12)C(CC)(CC(=O)O)COC3` (configuration not stated) yielded an IC50 in experiment [1] of 50 nM. Also, the ED50 in experiment [2] worked out at 3 mg/kg.

For `CCc1cccc2c3c([nH]c12)C(CC)(CC(=O)O)CC3` (configuration not stated), the ED50 in experiment [2] was determined as 6.2 mg/kg.

`CCc1cccc2c3c([nH]c12)C(CC)(CC(=O)O)OCC3` (configuration not stated) [ETODOLAC] gave an IC50 in experiment [1] of 23 nM. In addition, the ED50 in experiment [2] stood at 0.7 mg/kg.
